TRPN1 ag: zebrafish TRPN1 (NompC) channel agonism; HEK293 zebrafish TRPN1-YFP, Fluo-8 calcium fluorescence; 100% = response to 87 µM carbachol; activation, % at 3 µM; 0.18% of 220,000 active; AID 1424;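 active means activation above its plate's cutoff, the mean activation of test wells on that plate plus 3 SD, cut at about 19% in these data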;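 further: 0% = DMSO alone and 100% = 87 µM carbachol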
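Material – zebrafish TRPN1-YFP in HEK293 cells · Doses – 3 µM single point · Schedule – dye 1 h 37 °C plus 30 min RT · Signal – Fluo-8 calcium fluorescence, excitation 470-495 nm, emission 515-575 nm · Read-out – % activation versus carbachol response · Control set – carbachol high, DMSO low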
CRFR2-BP ag: agonists of human CRF-binding protein/CRF-R2 receptor complex; AID 588473; activation, % at 13.2 µM; 0.46% of 350,000 active; HEK293 CRF-R2/CRF-BP, calcium dye fluorescence (FLIPR); percent of saturating CRF peptide response;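 active means activation of at least 50%, plus an integration ratio under a set limit after plate pattern correction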;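 further: plate controls were neutral control wells without compound for no effect and CRF at EC100 for full effect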
GPR7 antagonist: antagonists of human GPR7 (neuropeptides B/W receptor 1); GPR7-expressing cells, fluorescence antagonist assay; inhibition, % at 4.4 µM; 1.1% of 290,000 active; AID 1861; in the data active means inhibition above about 16%, passing the limit was not always enough;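 further: cells stimulated with the agonist NPW; 0% = agonist with vehicle and 100% = vehicle without agonist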
TRPML3 agonist: agonists of human TRPML3 channel | Q8TDD5 | HEK293 TRPML3-YFP, Fluo-8 calcium fluorescence; 100% = the carbachol control signal | activation, % at 3 µM | 0.29% of 220,000 active | AID 1448;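 active means activation above its plate's cutoff, the mean activation of the plate's test wells plus 3 SD, cut at about 12% in these data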;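 further: 0% = DMSO only wells and 100% = carbachol wells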
Target sequence (Q8TDD5 whole entry, looked up): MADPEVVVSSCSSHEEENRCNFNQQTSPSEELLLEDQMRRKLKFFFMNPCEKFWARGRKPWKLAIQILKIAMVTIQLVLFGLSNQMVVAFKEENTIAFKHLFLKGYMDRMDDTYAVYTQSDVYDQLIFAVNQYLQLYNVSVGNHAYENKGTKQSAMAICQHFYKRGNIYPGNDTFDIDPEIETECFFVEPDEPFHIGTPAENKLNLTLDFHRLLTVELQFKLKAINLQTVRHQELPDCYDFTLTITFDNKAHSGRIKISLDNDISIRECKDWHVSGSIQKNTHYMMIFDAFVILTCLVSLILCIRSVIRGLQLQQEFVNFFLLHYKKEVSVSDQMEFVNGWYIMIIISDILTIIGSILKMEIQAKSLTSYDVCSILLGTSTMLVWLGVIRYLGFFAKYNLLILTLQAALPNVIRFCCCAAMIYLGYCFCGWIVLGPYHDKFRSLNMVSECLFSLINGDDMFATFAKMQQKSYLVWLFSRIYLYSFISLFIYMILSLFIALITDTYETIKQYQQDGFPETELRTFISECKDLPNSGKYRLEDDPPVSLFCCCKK
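Material: HEK293 cells stably carrying human TRPML3-YFP; compound dosing: single dose, 3 µM final nominal compound, 0.3% DMSO final; incubation: 1-h 37 °C dye load, 5-s basal, 120-s post-compound reads; technique: Fluo-8 intracellular calcium fluorescence, excitation 470-495 nm, emission 515-575 nm; read-out basis: percent activation from peak-to-basal fluorescence ratio, scaled between DMSO and carbachol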
CRFR2-BP antag: antagonists of CRF-binding protein/CRF-R2 receptor complex | HEK293 CRF-R2/CRF-BP, CRF-induced calcium fluorescence | inhibition, % at 11.8 µM | 0.59% of 350,000 active;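 active means inhibition of the ligand-induced calcium signal above about 50% at the single tested concentration, limit read from the data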
The depositor's hits bear a star; · = no result shown. In the library only some 2% were active in any assay of this set; here they are far more common.

SMILES	TRPN1 ag	CRFR2-BP ag	GPR7 antagonist	TRPML3 agonist	CRFR2-BP antag
CC(C)OC(=O)c1ccccc1C(=O)c1ccc(N)c([N+](=O)[O-])c1	-1	2	0	0	56*
COc1ccc(CN(C(=O)c2snc(C(N)=O)c2N)C(C(=O)NC2CCCC2)c2ccco2)cc1 (configuration not stated)	·	0	14	·	-11
CC(=O)Nc1ccc(Nc2c3c4c(cccc4n(C)c2=O)C(=O)c2ccccc2-3)cc1	1	31	-3	0	-18
CC(C1CC2CCC1C2)n1c(COc2ccccc2F)nnc1SCC(N)=O (configuration not stated)	6	10	24	1	-58
CC[C@]12c3[nH]c4ccc(OC)cc4c3CCN1C(=O)C(CC(=O)NCCCOC)C[C@@H]2C(=O)N1CCN(C(=O)c2ccco2)CC1 (some centres not stated)	·	0	·	·	53*
CNS(=O)(=O)c1cccc(C(=O)NCC(c2ccco2)N(C)C)c1 (configuration not stated)	·	0	-9	·	111*
C#CCOCCOCCOCCNc1nc(N2CCN(C(=O)[C@H](CCC(=O)O)n3cc(C(N)CC(C)C)nn3)CC2)nc(N2CCN(C(=O)[C@H](Cc3ccc(O)cc3)n3cc(C(N)CC(C)C)nn3)CC2)n1 (some centres not stated)	2	-1	-11	0	-1
Cc1cc(/C=C2\SC(=S)N(Cc3ccco3)C2=O)c(C)n1-c1cccnc1	2	55*	-2	1	-36
Cc1ccc(SCc2noc(-c3c(C)noc3C)n2)cc1	0	0	-17	-1	52*
COc1ccccc1N(CC(=O)NC(C)(C)C)S(=O)(=O)c1cccs1	42*	-1	9	0	-1
CCCN1CCN(C2CCCCC2NS(=O)(=O)c2ccc(Cl)cc2)CC1 (configuration not stated)	·	7	9	·	51*
CCCn1cnc2c(=S)nc(N)[nH]c21	0	0	18*	0	13
CC(C)(C)NC(=O)C(c1ccc(O)cc1)N(C(=O)CCC(=O)Nc1ccccn1)c1ccc(F)cc1 (configuration not stated)	·	1	-2	·	-11
COCCCNC(=O)C[C@H]1C[C@H](C(=O)N(C(C)C)C(C)C)[C@@]2(C)c3[nH]c4cc(CCC(=O)N(C)C)ccc4c3CCN2C1=O	·	-3	·	·	-1
CC1(c2ccccc2)CC(C)(C)N2C(=O)C3(C(C#N)=C(N)Oc4cc(O)ccc43)c3cccc1c32 (configuration not stated)	-1	-1	-17	0	116*
COc1ccc(CNc2oc(COc3ccccc3)nc2C#N)cc1	-3	-5	1	-2	52*
CCOC(=O)CCNC(=O)N1CCCC(Cc2ccccc2)(C(=O)OCC)C1 (configuration not stated)	·	-1	-15	·	4
CC1CCC2=NN(C(=O)c3ccco3)C(O)(C(F)(F)F)C2C1 (configuration not stated)	0	-1	0	0	67*
O=C1c2cccc3c(N4CCCCC4)ccc(c23)C(=O)N1c1ccccc1O	36*	259*	-12	18*	-241
Cc1c(C(=O)O)sc(S(=O)(=O)N2CCN(C(=O)Cc3ccc(Cl)cc3)CC2)c1C(=O)O	·	3	·	·	-7
Cc1ccc(S(=O)(=O)NC2=NCN(C3CCN(Cc4ccccc4)CC3)CN2)cc1	0	0	-5	0	109*
CC(=O)N1c2ccc(S(=O)(=O)N(C)CC(=O)NC3CCCC3)cc2CC1C (configuration not stated)	·	2	-1	·	63*
Cc1cccc(NC(=S)NNc2ncc(C(F)(F)F)cc2Cl)c1	3	12	4	2	13
CC1CCCCN1C(=O)C1CCN(c2nc(-c3ccccc3)nc3c2CCC3)CC1 (configuration not stated)	·	-1	-17	·	-7
CC(C)(C)CC(C)(C)NC(=S)Nc1ccc2nc(-c3ccccn3)c(-c3ccccn3)nc2c1	3	29	-8	1	-57
SMILES	TRPN1 ag	CRFR2-BP ag	GPR7 antagonist	TRPML3 agonist	CRFR2-BP antag
CC(Oc1ccccc1Cl)C(=O)Nc1ccc(S(=O)(=O)Nc2nccs2)cc1 (configuration not stated)	·	-3	·	·	-14
CSc1ccccc1NC(=O)CN(c1cccc(C)c1)S(C)(=O)=O	-1	1	-6	0	-7
Cc1cc(NC(=O)c2ccc(F)cc2)n(C)n1	·	1	7	·	13
COc1ccc(-n2ncc(C(C)NS(=O)(=O)c3cc(C)sc3C)c2C)cc1 (configuration not stated)	·	-5	·	·	51*
COc1ccc(-c2cc(C(=O)NCc3cccnc3)no2)cc1	0	-2	18*	0	15
O=c1[nH]c2ccccc2cc1CN(CC1CCCO1)S(=O)(=O)c1ccccc1 (configuration not stated)	·	0	-5	·	-16
C/C=C/C=C/C(=O)OC(C)C(=O)Nc1cc([N+](=O)[O-])ccc1OC (configuration not stated)	-1	1	3	0	112*
CS(=O)(=O)c1ccc(S(=O)CC(=O)OCc2ccccc2)c([N+](=O)[O-])c1 (configuration not stated)	2	5	-2	1	53*
CCCn1c(SCC(=O)NC2CC2)nnc1-c1ccccn1	·	0	-3	·	1
O=C(CC(CC(=O)c1ccccc1)c1ccccn1)c1ccccc1	·	-4	·	·	0
S=C(NCCCc1ccccc1)Nc1ccccc1Cl	145*	6	-3	2	31
Nc1ncncc1-c1ccccc1Cl	·	3	·	·	-6
CCCN1CCN(C(=O)Cn2nc(C)n3c(cc4sccc43)c2=O)CC1	·	1	-11	·	-1
CCOc1ccc(-n2c(-c3ccccc3)c[n+]3c2CCC3)cc1	0	-2	-16	1	-4
Cc1ccc(C2C=C(c3ccccc3)Nc3nc(N4C(=O)CCC4=O)nn32)cc1 (configuration not stated)	0	81*	9	0	-1
CCCCN(C(=O)CSc1ncn[nH]1)c1c(N)n(Cc2ccccc2)c(=O)[nH]c1=O	·	-1	·	·	70*
CCCNS(=O)(=O)c1ccc(Oc2ncc(C(F)(F)F)cc2Cl)cc1	2	81*	-4	2	-77
Cc1ccc2oc(C(=O)Nc3cc(C)on3)c(C)c2c1	·	-2	·	·	-11
O=C1COc2ccc(S(=O)(=O)CCC(=O)N3CCN(c4cccc(C(F)(F)F)c4)CC3)cc2N1	·	0	-3	·	-24

Assay outcomes from PubChem BioAssay.
